Experimental data pooled from the literature.
Each line is one published result; the experiments were not run side by side.
Read-out: binding
mnmE: mnmE (Escherichia coli, UniProt P25522)
PIKFYVE: 1-phosphatidylinositol 3-phosphate 5-kinase (PIKFYVE, Homo sapiens, UniProt Q9Y2I7)
PIK3CB: Phosphatidylinositol 4,5-bisphosphate 3-kinase catalytic subunit beta isoform (PIK3CB, Homo sapiens, UniProt P42338)
UCK2: Uridine-cytidine kinase 2 (UCK2, Homo sapiens, UniProt Q9BZX2)
IRAK3: Interleukin-1 receptor-associated kinase 3 (IRAK3, Homo sapiens, UniProt Q9Y616)

Compound | target | assay | conditions | Kd [nM]
CN1c2c([nH]c(N)nc2=O)NC[C@@H]1CNc1ccc(C(=O)N[C@@H](CCC(=O)O)C(=O)O)cc1 | mnmE | ITC | pH 7.5 | 1100
COc1ccc2[nH]c(C)c(/C=C/C(=O)c3ccncc3)c2c1 | PIKFYVE | competition with immobilised ligand |  | 6.9
CCC(=O)N1CCC(C(=O)NCC(=O)N2CCN(c3nc(-c4cnc(N)nc4C(F)F)nc(N4CCOCC4)n3)CC2)CC1 | PIK3CB |  |  | 0.71
Cc1[nH]c2ccc(OC(C)C)cc2c1/C=C/C(=O)c1ccncc1 | PIKFYVE | competition with immobilised ligand |  | 51
C=CC(=O)N1CCC(C(=O)NCC(=O)N2CCN(c3nc(-c4cnc(N)nc4C(F)F)nc(N4CCOCC4)n3)CC2)CC1 | PIK3CB |  |  | 0.85
Cc1cc2nc3c(=O)[nH]c(=O)nc-3n(C[C@H](O)[C@H](O)[C@H](O)COP(=O)(O)OP(=O)(O)OC[C@H]3O[C@@H](n4cnc5c(N)ncnc54)[C@H](O)[C@@H]3O)c2cc1C | LRP1 (Homo sapiens, UniProt Q07954) |  | lysate | 43900
Nc1nc(=O)c2c([nH]1)NC[C@@H](CNc1ccc(C(=O)N[C@@H](CCC(=O)O)C(=O)O)cc1)N2C=O | mnmE | ITC | pH 7.5 | 200
CC(=O)O[C@H]1C(O)O[C@H](COP(=O)(O)OP(=O)(O)OC[C@H]2O[C@@H](n3cnc4c(N)ncnc43)[C@H](O)[C@@H]2O)[C@H]1O (stereo partly drawn) | NAD-dependent histone deacetylase SIR2 (Saccharomyces cerevisiae S288c, UniProt P06700) | SPR |  | 304
Nc1nc2c(c(=O)[nH]1)N1CN(c3ccc(C(=O)N[C@@H](CCC(=O)O)C(=O)O)cc3)C[C@H]1CN2 | mnmE | ITC | pH 7.5 | 310
O=c1ccn([C@@H]2O[C@H](CO)[C@@H](O)[C@H]2O)c(=O)[nH]1 | UCK2 | fluorescence |  | 5.8
c1cncc(-c2cccc(Nc3nccc(NC4CCCCC4)n3)c2)c1 | IRAK3 | competition with immobilised ligand |  | 1400
[N-]=[N+]=N[C@@H]1[C@H](O)[C@@H](CO)O[C@H]1n1ccc(N)nc1=O | UCK2 | fluorescence |  | 17.8
COc1cc(Nc2ncc3c(n2)-c2ccc(Cl)cc2C(c2c(F)cccc2OC)=NC3)ccc1C(=O)O | IRAK3 |  | lysate | 2200
Cc1cnc(-c2ccc(-c3ccc(NC(=O)Nc4c(F)cc(F)cc4F)cc3F)c3c2C(=O)NC3)[nH]1 | Dual specificity mitogen-activated protein kinase kinase 1 (MAP2K1, Homo sapiens, UniProt Q02750) | competition with immobilised ligand |  | 23
COc1ccc(Nc2nnc(-c3ccc(C(=O)NO)cc3)o2)cc1 | Glycogen synthase kinase-3 beta (GSK3B, Homo sapiens, UniProt P49841) | SPR |  | 1000
